B1: tRNA (parent)
chain: GUUCCGUUGGCGUAAUGGUAACGCGUCUCCCUCCUAAGGAGAAGACUGCGGGUUCGAGUCCCGUACGGAACG

This sample holds only a part of the variants without activity.

The results in this text go back to the RNAGym collection of RNA variant scans (doi:10.1126/science.aae0568).

In this series the parent is B1. Kind of series: yeast fitness relative to wild type (ratio to wild type); higher = fitter; tRNA-Arg(CCU), competitive growth, 37 C, YPD. In short, it runs like this: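 The tRNA-Arg(CCU) gene variants were made by chemical synthesis with a 3% per-site mutation rate at 69 sites and inserted at the native genomic locus of Saccharomyces cerevisiae. After pooling, the strains were competed in YPD at 37°C for 24 hours in six parallel replicates. Gene amplicons from the start population and each end population were read by 100-nucleotide paired-end sequencing, and Darwinian fitness relative to wild type was taken from genotype frequency changes. Genotypes needed ≥ 100 starting reads, and estimates < 0.5 were set to 0.5.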
On to GUUCCGUUGGCGUUGUGGUACCGCGUCUCCCUCCUAAGGAGAAGACUGCGGGUUCAAGUCCUGUUCGGAACG, for which the yeast fitness amounted to 0.554. To GUUCCGUUGGCGUUAUGGUCACACGUCUCCCUCCUAAGGAGAAGAAUGCGGGUUCGAGUCCCGCACGGAACG belongs at most 0.5; to GUUCCGUUGGCGUUAUGGUAAUGCGUCUCCCUCCUAAGGAGAAGUCUGCGGGUUCGAGUCCCGUACGGAACG, at most 0.5.

As for GUUCCGUUGGCGUUAUGGUAACGCGUCUCCCUCCUAAGGAGAAGCCUGCGGGUUCGAGUCCCGUACGGUACG, the yeast fitness came to 0.592. Then GUUCCGUUGGCGUUAUGGUCACGCGUCUCCCUCCUAAGGAGAAGACUGCGGGUUCGAGCCCCGUACGGAACG, with at most 0.5. For GUUCCGUUGGCGUUAUGGUGACGAGUCUCCUUCCUAUGGAGAAGACUACGGGUUCGAGUCCCGUACGGCACG, the yeast fitness was at most 0.5. With GUUCCGUUGGCGUUAUGGUAACGCGUCUCCCUCCUAAGGAGAAGCUUGGGGGUUCGAGUCCCAUACGGAUCG, the yeast fitness came out at 0.661. Regarding GUUCCGUUGGCGUUAUGGUAACGCGUCUCCCUCCUAAGGAGAUGGCUGCGGGCUCGAGUCCCGUACGGAACG, the yeast fitness was at most 0.5. In the case of GUUCCGUUGGCGUUAUGGUAACGGGUCUCCCUCCUGAGGAGAAGACUGCGGGUUCGAGUCCCGUAUGGAACG, the yeast fitness was at most 0.5. To GUUCCGUUGGCGUUAUGGUAACGCGUCUCCCUCCUAAGGAGAAGACUGCGGGUUCGAGUCCCGUACGGUACG belongs 0.702.

For the variant GUUCCGUUGGCGUUAUGGUAACGCGUCUCCCUCCUAAGGCGAAGACUGCGGGUUCGAGUCCAGUAUGGAACG, the yeast fitness turned out to be 0.603. Regarding GUUCCGUUGGCGUUAUGGUAACGCGUCUCCCUCCUAAGGAGAAGUCUGCGGGUUCGACUCCCGUACGGAACG, the yeast fitness is at most 0.5. To GUUCCGUUGGCGUGAUGGUAACGCGUCUCCCUCCUAAGGAGAAGACUGCGGGUUCGAGACCCGUACGGAACG belongs 0.894; to GUUCCGUUGGCGUUAUGGUAACGCGUCUCCCUCCUAUGGAGAAGACUGCGGGUUCGAGUCCCGUGCGGAACG, at most 0.5; to GUUCCGUUGGCGUUAUGGUAAAGCGUCACUCUCCUAAGGAGAAGACUGCGGGACCGAGUCCCGUACGGAACG, at most 0.5.

Take GUUCCGUUGGCGUUAUGGUAAAGCGUCUCCCUCCUAAGGAGAGGACUGCGGGUUCGAGUCCCGUACGGAACG: the yeast fitness was at most 0.5. As to GUUCCGUUGGCGUUAUGGUAAGGCGUCUCCCUCCUAAGGAGCAGACUGCGGGUUCGAGUCCCGUAUGGAACG, the yeast fitness was at most 0.5. With GUUCCGUUGGCGUUAUGGUAACGCGUCUCCCUCCUAUGGAGAAGACUGCGGGUUCGAGUCCCGUACGGAACG, the yeast fitness was at most 0.5.

For the variant GUUCCGUUGGCGUUAUGGUAAGGCGUCUCCCUCCUAAGGAGUAGACUGCGGGUUCGAGUCCCGUACGGAACG, the yeast fitness was at most 0.5. For GUUCCGUUGGCGUUAUGGUAACGCGUCUCCCUCCUAUGGAGAAGACUGCGGGUUCGAGUCACGUUCGGAACG, the yeast fitness was at most 0.5. To GUUCCGUUGGCGUUAUGGUUACGCGUCUCCCUCCUAAGGAGAAGACUGCGGGUUCGAGUCCCGUACAGAACG belongs 0.544. To GUUCCGUUGGCGUUAUGGUAUCGCGUCUGCCUCCUAAGGAGAAGAUUGCGGGUUCGAGUCCCGUACGGAACG belongs at most 0.5. In the case of GUUCCGUUGGCGUUAUGGUCACGCGUCUCCGUCCUAAGGAGAAGACUGCGGGUUCGAGUCCCGUACGGUACG, the yeast fitness is at most 0.5. To GUUCCGUUGGCGUUAUGGUAACGGGUCUCCCUCCUAAGGAGAAGACUGCGGGUUCGAGUCCCGUACGGAACG belongs 0.657; to GUUCCGUUGGCGUUAUGGUAACGCGUCUCCCUCCUAAGGAGAAGACUGCGGGUUCGAGUCCCGUACGGAGCG, 0.734; to GUUCCGUUGGCGUUAUGGUAGCGCGUCUCCCUCCUAAGGAGAAGCCUGCGGGUUCGAGCCCCGUACGGAACG, at most 0.5. To GUUCCGUUGGCGUUAUGGUCACGCGUCUCCCUCCUAAGGAGAAGACUGCGGGUUCGAGACCCGUAAGGAACG belongs at most 0.5. To GUUCCGUUGGCGUUCUGGUAACGCGUCUCCCUCCUAAGGAGAAGACUGCGGGUUCGAGUCCCGUACGGAACG belongs 0.681; to GUUCCGUUGGCGUUGUGGUAACGCGUCUCCCUCCUAAGGAGAAGACUGCGGGUUCGAGUCCCGUACGGAACG, 0.725.

In the case of GUUCCGUUGGCGUUGUGAUAACGCGUCUCCCUCCUAAGGAGAAGACUGCGGGUUCGAGUCCCGUACGGAACG, the yeast fitness is at most 0.5. To GUUCCGUUGGCGUGAUGGUAACGCGUCUCCCUCCUAAGGAGAAGACUGCGGGUCCGAGUCCCGUACGGAGCG belongs 0.535; to GUUCCGUUGGCGUUAUGGUGACGCGUCUCGCUCCUAAGGAGCAGACUGCGGGUUCGAGUCCCGUACGGAACG, at most 0.5.

For GUUCCGUUGGCGUUAUGGUAGCGCGUCUCCCUCCUAAGCAGAAGGCUGCGGGUUCGAGUCCCCUACGGAACG, the yeast fitness is at most 0.5. Then GUUCCGUUGGCGUUGUGGUAACGCGUCUCCCUUCUAAGGAGCAGACUGCGGGUUCGAGUCCCGUACGGAACG, with at most 0.5. In the case of GUUCCGUUGGCGUUAUGGUAACGCGUCUCCCUCCUAAGGAGAAGACUGCGGGUUCGAGUCCCGUGGGGAACG, the yeast fitness was 0.788.

With GUUCCGUUGGCGUUAUGGUAACGCGUCUCCCUCCUAAGGAGAGGACUGCGGGUUCGAGUCCCCUACGGAACG, the yeast fitness was at most 0.5. To GUUCCGUUGGCGUUAUGGUAAUGCGUCUCUCUCCUAAGGAGAAGAUUGCGGCUUCGAGUCCCGUACGGAACG belongs at most 0.5; to GUUCCGUUGGCGUUAUGGUACCGCGUCUCCCUCCUAAGGAAAAGACUGCGGGUUCGAGUCCCGUACCGAACG, at most 0.5. Consider GUUCCGUUGGCGUUAUGGUAACGCGUCUCCCUCCUAUGGAGAAGUCUGCGGGUUCGAGUCCCGUACGGAACG, for which the yeast fitness is at most 0.5. To GUUCCGUUGGCGUUGUGGUAACGCGUCUCCAUCGUAAGGAGAAGACUGCGGGUUCGAGUCUCGUACGGAACG belongs at most 0.5; to GUUCCGUUGGCGUUAUGGUACCGCGUCUCCCUCCUAAGGAGAAGACUGCGGGUGCGAGUCCCGUACGGAACG, at most 0.5; to GUUCCGUUGGCGUUAUGGUAACGCGUCUCCCUCCUUAGGAGAAGACUGCGGGUUCGAGUCCGGUACGGAACG, at most 0.5. Then GUUCCGUUGGCGUUCUGGUAACGCGUCUCCCUCCUAAGGGGAAGACUGCGGGUUCCAGUCCCGUACCGAACG, with at most 0.5; and GUUCCGUUGGCGUUAUGGUUACGCGUCUCCCUCCUAAGGAGAAGACUGUGGGUUCGAGUCCCGUACGGAACG, with at most 0.5. To GUUCCGUUGGCGUUAUGGUAGCGCAUCUCCCUCGUAAGGAGAAGACUGCGGGUUCGUGUCCCGUACGGUACG belongs at most 0.5.

As to GUUCCGUUGGCGUUAUGGUAACGCGUCUCCCUCCUAAGGAGCAGACUGCGGAUUCCAGUCCCGUACGGAACG, the yeast fitness is at most 0.5. As for GUUCCGUUGGCGUUAUGGUAGCGCGUCUCCCUCCUAAGGAGAUGACUGCGGGUUCGACUCCCGUACGGAACG, the yeast fitness is at most 0.5. Regarding GUUCCGUUGGCGUGAUGGUAACGCGUCUCCCUCCUAAGGAGAAGACUGCGGGUCCGAGUCCCGUACGGAACG, the yeast fitness is 0.633. On to GUUCCGUUGGCGUUAUGGUAACGCGUCUCCCUCCUAAGGAGAAGACUGCGGGUUCGAGUCCCGUACGGUCCG, for which the yeast fitness is at most 0.5. To GUUCCGUUGGCGUUAUGGUACCGCGUCUCCCUCCUCAGGAGAAGACUGAGGGUUCGAGUCCCGUACGCAACG belongs at most 0.5; to GUUCCGUUGGCGUUAUGGUAACGCGUCUCCCUCCUAAGGAGAAGACUGCGGGUUCGUGUACCGUACGGAACG, at most 0.5; to GUUCCGUUGGCGUUAUGGUAACGCGUCUCCCUCCUAAGGAGAAGACUGCGGGUUCGCGUGACGUACGGAACG, 0.601. Then GUUCCGUUGGCGUUAUGGUAGCGCGUCUCCCUCCUAAGCAGAAGGCUGCGGGCUCGAGUCCCGUACGGAACG, with 0.521. For the variant GUUCCGUUGGCGUUAUGGUAACGCGUCUCCCUCCUGAGGAGAAGACUGCGGGAUCGAGUCCCGUACGGAACG, the yeast fitness was at most 0.5. Take GUUCCGUUGGCGUUAUGGUAACGCGUCUCCCUCCUAAGGAGAAGUCUGCGGGUUCGAGUCCCGUACGCAACG: the yeast fitness was at most 0.5. To GUUCCGUUGGCGUGAUGGUAACGCGUCUCCCUCCUAAGGAGAAGACUGCGGGUACGAGUCCCGUACGGUACG belongs at most 0.5; to GUUCCGUUGGCGUUAUGGUAACGCGUCUCCCUCCUAAGGAGAAGGCUGCGGGUUCGAGUCCCGUACGGAACG, 0.67.

With GUUCCGUUGGCGUUUUGGUAACGCGUCUCCCUCGUAAGGAGCAGACUGCGGGUUCGAGUCCCGUACGGAACG, the yeast fitness turned out to be 0.537. With GUUCCGUUGGCGUUAUGGUAAGGCGUCUCCCUCCUAAGGAGAAGACUGCGGGUUCGAGUCCCGUACGGAUCG, the yeast fitness was determined as 0.576. As to GUUCCGUUGGCGUUAUGGUAACGCGUCUCCCUCCUAAGGAGCAGACUGCGGGUUCGAGUCCCGUACGGAACG, the yeast fitness was 0.639.

GUUCCGUUGGCGUUAUGGUAACGCGUCUCCCUCCUAAGGCGAAGACUGCGGGUUCGCGUCUCGUACGGAACG: the yeast fitness was at most 0.5. On to GUUCCGUUGGCGUUCUGGUAACGCGUCUCCCUACUAAGCAGAAGACUGCGGGUUCGAGUCCCGUACGGAACG, for which the yeast fitness is at most 0.5.

Regarding GUUCCGUUGGCGUUAUGGUAACGCGUCUCCCUCCUAAGGAGAUGACUGCGGGUUCGAGUCCCGUACGGAACG, the yeast fitness amounted to 0.721. For the variant GUUCCGUUGGCGUUGUGGUAACGUGUCUCCUUCCUAAGGAGAAGACUGCGGGUUCGAGUCUCGUACGGAACG, the yeast fitness was at most 0.5.

As to GUUCCGUUGGCGUUAUGGUAACGCGUCUCCCUCCUAAGGAGAGGACUGCGGGUUCGAGGCCGAUACGGAACG, the yeast fitness worked out at 0.558. To GUUCCGUUGGCGUUAUGGUAACGCGUCUCCCUCCUAAGGAGAAGGCUGCGGGCUCGAGUCCCGUACGGAACG belongs at most 0.5; to GUUCCGUUGGCGUUAUGGUAGCGCGUCUCCCUCCUAAGGAGAAGACUGCGGGUUCGAGUCCCGUACGGAACG, 0.584. With GUUCCGUUGGCGUUAUGGUAACGCGUCUCCCUCCUUAGGAGAAGGCUGCGGGUUCGAGUCCCGUACGGAACG, the yeast fitness is at most 0.5. GUUCCGUUGGCGUUAUGGUAACGCGUCUCCCUCCUAUGGCGGAGACUGCGGGUUCGAGUCCCGUACGGAACG: the yeast fitness was at most 0.5.

With GUUCCGUUGGCGUUAUGGUAACGCGUCUCCCUCCUAAGGAGAUGACUGCGGGUUGGAGUCCCGUACGGAACG, the yeast fitness was 0.511. As to GUUCCGUUGGCGUUAUGGUCACGCGUUUCCCUCCCAAGGAGAAGACUACGGGUUCGAGUCCAGUACGGAACG, the yeast fitness is at most 0.5. GUUCCGUUGGCGUUAUGGUCAGGCGUCUCCGUCCUAAGGAGAAGACAGCGGGUUCGAGUCCCGUACGGAACG: the yeast fitness is at most 0.5. To GUUCCGUUGGCGUUAUGGUAACGCGUCUCCCUCCUAAGGAGAUGACUGCGGGUUCGAGACCCGUACGGAACG belongs at most 0.5; to GUUCCGUUGGCGUUAUGGUAUUGCGUCUCCCUCCUAAGGAGAAGACUGCGGGUUCGAGUCCCGUACGGAACG, 0.527; to GUUCCGUUGGCGUUAUGGUAACGCGUCUCCCUCCUAAGGAGGGGACUGCGGGUUCGAGUCCCGUAGGGAACG, at most 0.5.
